In ChEMBL document CHEMBL3734675, “Synthesis, antimycobacterial and antibacterial activity of fluoroquinolone derivatives containing an 3-alkoxyimino-4-(cyclopropylanimo)methylpyrrolidine moiety” (2015):
Converted amounts (≈) assume the structure as drawn.

Experiments:
Assay type in all cases: functional
[1] = system: Mycobacterium tuberculosis; assay: Antimycobacterial activity against Mycobacterium tuberculosis H37Rv ATCC 27294 incubated for 7 days by microplate Alamar Blue assay; conditions: H37Rv ATCC 27294, 168 h
How it was run: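 Fluorescence read-out. MIC is the lowest concentration that reduces fluorescence by at least 90% relative to the mean of replicate bacterium-only controls. Isoniazid and rifampicin were included as reference drugs.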

Escherichia coli [2] = assay: Antibacterial activity against Escherichia coli ATCC 25922 after 18 to 24 hrs by two-fold serial dilution method
How it was run: (§1)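 Twofold serial dilution in agar media against Gram-positive and Gram-negative strains. Plates incubated at 35 °C for 18–24 h. MIC read as the lowest compound concentration giving complete inhibition of bacterial growth.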

Escherichia coli [3] = assay: Antibacterial activity against extended-spectrum beta-lactamase producing Escherichia coli 14-1 after 18 to 24 hrs by two-fold serial dilution method; how it was run: as §1
Escherichia coli [4] = assay: Antibacterial activity against extended-spectrum beta-lactamase producing Escherichia coli 14-2 after 18 to 24 hrs by two-fold serial dilution method; how it was run: as §1
Escherichia coli [5] = assay: Antibacterial activity against Escherichia coli 14-1 after 18 to 24 hrs by two-fold serial dilution method; how it was run: as §1
Escherichia coli [6] = assay: Antibacterial activity against Escherichia coli 14-2 after 18 to 24 hrs by two-fold serial dilution method; how it was run: as §1
Klebsiella pneumoniae [7] = assay: Antibacterial activity against extended-spectrum beta-lactamase producing Klebsiella pneumoniae 14-17 after 18 to 24 hrs by two-fold serial dilution method; how it was run: as §1
Klebsiella pneumoniae [8] = assay: Antibacterial activity against extended-spectrum beta-lactamase producing Klebsiella pneumoniae 14-18 after 18 to 24 hrs by two-fold serial dilution method; how it was run: as §1
Klebsiella pneumoniae [9] = assay: Antibacterial activity against extended-spectrum beta-lactamase producing Klebsiella pneumoniae 14-19 after 18 to 24 hrs by two-fold serial dilution method; how it was run: as §1
Klebsiella pneumoniae [10] = assay: Antibacterial activity against Klebsiella pneumoniae 14-1 after 18 to 24 hrs by two-fold serial dilution method; how it was run: as §1
Klebsiella pneumoniae [11] = assay: Antibacterial activity against Klebsiella pneumoniae 14-2 after 18 to 24 hrs by two-fold serial dilution method; how it was run: as §1
Klebsiella pneumoniae [12] = assay: Antibacterial activity against Klebsiella pneumoniae 14-3 after 18 to 24 hrs by two-fold serial dilution method; how it was run: as §1
Klebsiella pneumoniae [13] = assay: Antibacterial activity against Klebsiella pneumoniae 14-4 after 18 to 24 hrs by two-fold serial dilution method; how it was run: as §1
Pseudomonas aeruginosa [14] = assay: Antibacterial activity against Pseudomonas aeruginosa ATCC 27853 after 18 to 24 hrs by two-fold serial dilution method; how it was run: as §1
Pseudomonas aeruginosa [15] = assay: Antibacterial activity against Pseudomonas aeruginosa 14-9 after 18 to 24 hrs by two-fold serial dilution method; how it was run: as §1
Pseudomonas aeruginosa [16] = assay: Antibacterial activity against Pseudomonas aeruginosa 14-14 after 18 to 24 hrs by two-fold serial dilution method; how it was run: as §1
Pseudomonas aeruginosa [17] = assay: Antibacterial activity against Pseudomonas aeruginosa 14-15 after 18 to 24 hrs by two-fold serial dilution method; how it was run: as §1
Pseudomonas aeruginosa [18] = assay: Antibacterial activity against Pseudomonas aeruginosa 14-16 after 18 to 24 hrs by two-fold serial dilution method; how it was run: as §1
Staphylococcus aureus [19] = assay: Antibacterial activity against Staphylococcus aureus CMCC 26003 after 18 to 24 hrs by two-fold serial dilution method; how it was run: as §1
Staphylococcus aureus [20] = assay: Antibacterial activity against methicillin-sensitive Staphylococcus aureus 14-1 after 18 to 24 hrs by two-fold serial dilution method; how it was run: as §1
Staphylococcus aureus [21] = assay: Antibacterial activity against methicillin-sensitive Staphylococcus aureus 14-3 after 18 to 24 hrs by two-fold serial dilution method; how it was run: as §1
Staphylococcus aureus [22] = assay: Antibacterial activity against methicillin-sensitive Staphylococcus aureus 14-4 after 18 to 24 hrs by two-fold serial dilution method; how it was run: as §1
Staphylococcus aureus [23] = assay: Antibacterial activity against methicillin-resistant Staphylococcus aureus 14-4 after 18 to 24 hrs by two-fold serial dilution method
How it was run: (§2)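 Agar media, standard twofold serial dilution. MIC is the lowest concentration giving complete inhibition of bacterial growth after incubation at 35 °C for 18–24 h. Ciprofloxacin and levofloxacin were run as comparators.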

Staphylococcus aureus [24] = assay: Antibacterial activity against methicillin-resistant Staphylococcus aureus 14-5 after 18 to 24 hrs by two-fold serial dilution method; how it was run: as §2
[25] = system: Staphylococcus epidermidis; assay: Antibacterial activity against methicillin-sensitive Staphylococcus epidermidis 14-2 after 18 to 24 hrs by two-fold serial dilution method; how it was run: as §1
[26] = system: Staphylococcus epidermidis; assay: Antibacterial activity against methicillin-resistant Staphylococcus epidermidis 14-21 after 18 to 24 hrs by two-fold serial dilution method; how it was run: as §2
[27] = system: Staphylococcus epidermidis; assay: Antibacterial activity against methicillin-resistant Staphylococcus epidermidis 14-22 after 18 to 24 hrs by two-fold serial dilution method; how it was run: as §2
[28] = system: Staphylococcus epidermidis; assay: Antibacterial activity against methicillin-resistant Staphylococcus epidermidis 14-37 after 18 to 24 hrs by two-fold serial dilution method; how it was run: as §2
[29] = system: Staphylococcus epidermidis; assay: Antibacterial activity against methicillin-resistant Staphylococcus epidermidis 14-39 after 18 to 24 hrs by two-fold serial dilution method; how it was run: as §2
Streptococcus pneumoniae = assay: Antibacterial activity against methicillin-resistant Streptococcus pneumoniae ATCC 19615 after 18 to 24 hrs by two-fold serial dilution method; how it was run: as §2
Enterococcus faecium [30] = assay: Antibacterial activity against Enterococcus faecium 14-2 after 18 to 24 hrs by two-fold serial dilution method; how it was run: as §1
Enterococcus faecium [31] = assay: Antibacterial activity against Enterococcus faecium 14-5 after 18 to 24 hrs by two-fold serial dilution method; how it was run: as §1
Enterococcus faecium [32] = assay: Antibacterial activity against Enterococcus faecium 14-6 after 18 to 24 hrs by two-fold serial dilution method; how it was run: as §1
Enterococcus faecalis [33] = assay: Antibacterial activity against Enterococcus faecalis 14-1 after 18 to 24 hrs by two-fold serial dilution method; how it was run: as §1
Enterococcus faecalis [34] = assay: Antibacterial activity against Enterococcus faecalis 14-2 after 18 to 24 hrs by two-fold serial dilution method; how it was run: as §1

Compound	MIC90 [1] [µg/mL]	MIC (Escherichia coli [2]) [µg/mL]	MIC (Escherichia coli [3]) [µg/mL]	MIC (Escherichia coli [4]) [µg/mL]	MIC (Escherichia coli [5]) [µg/mL]	MIC (Escherichia coli [6]) [µg/mL]	MIC (Klebsiella pneumoniae [7]) [µg/mL]	MIC (Klebsiella pneumoniae [8]) [µg/mL]	MIC (Klebsiella pneumoniae [9]) [µg/mL]	MIC (Klebsiella pneumoniae [10]) [µg/mL]	MIC (Klebsiella pneumoniae [11]) [µg/mL]	MIC (Klebsiella pneumoniae [12]) [µg/mL]	MIC (Klebsiella pneumoniae [13]) [µg/mL]	MIC (Pseudomonas aeruginosa [14]) [µg/mL]	MIC (Pseudomonas aeruginosa [15]) [µg/mL]	MIC (Pseudomonas aeruginosa [16]) [µg/mL]	MIC (Pseudomonas aeruginosa [17]) [µg/mL]	MIC (Pseudomonas aeruginosa [18]) [µg/mL]	MIC (Staphylococcus aureus [19]) [µg/mL]	MIC (Staphylococcus aureus [20]) [µg/mL]	other results
CCO/N=C1/CN(c2nc3c(cc2F)c(=O)c(C(=O)O)cn3-c2nc(N)c(F)cc2F)CC1(C)CNC1CC1 (stereo not given)	27.7 (≈ 50.9 µM)	32 (≈ 58.7 µM)	64 (≈ 117 µM)	> 128	> 128	128 (≈ 235 µM)	> 128	> 128	> 128	> 128	> 128	> 128	> 128	128 (≈ 235 µM)	64 (≈ 117 µM)	128 (≈ 235 µM)	128 (≈ 235 µM)	> 128	0.5 (≈ 0.917 µM)	32 (≈ 58.7 µM)	MIC (Staphylococcus aureus [21]): 16 µg/mL (≈ 29.3 µM); MIC (Staphylococcus aureus [22]): 4 µg/mL (≈ 7.33 µM); MIC (Staphylococcus aureus [23]): 64 µg/mL (≈ 117 µM); MIC (Staphylococcus aureus [24]): 64 µg/mL (≈ 117 µM); MIC [25]: 128 µg/mL (≈ 235 µM); MIC [26]: 64 µg/mL (≈ 117 µM); MIC [27]: 128 µg/mL (≈ 235 µM); MIC [28]: 128 µg/mL (≈ 235 µM); MIC [29]: 64 µg/mL (≈ 117 µM); MIC (Streptococcus pneumoniae): 16 µg/mL (≈ 29.3 µM); MIC (Enterococcus faecium [30]): 128 µg/mL (≈ 235 µM); MIC (Enterococcus faecium [31]): 128 µg/mL (≈ 235 µM); MIC (Enterococcus faecium [32]): 64 µg/mL (≈ 117 µM); MIC (Enterococcus faecalis [33]): 64 µg/mL (≈ 117 µM); MIC (Enterococcus faecalis [34]): 8 µg/mL (≈ 14.7 µM)
CO/N=C1/CN(c2nc3c(cc2F)c(=O)c(C(=O)O)cn3-c2nc(N)c(F)cc2F)CC1(C)CNC1CC1 (stereo not given)	15.6 (≈ 29.4 µM)	16 (≈ 30.1 µM)	128 (≈ 241 µM)	> 128	> 128	128 (≈ 241 µM)	> 128	> 128	> 128	> 128	> 128	> 128	> 128	128 (≈ 241 µM)	128 (≈ 241 µM)	> 128	128 (≈ 241 µM)	> 128	0.25 (≈ 0.47 µM)	16 (≈ 30.1 µM)	MIC (Staphylococcus aureus [21]): 16 µg/mL (≈ 30.1 µM); MIC (Staphylococcus aureus [22]): 8 µg/mL (≈ 15.1 µM); MIC (Staphylococcus aureus [23]): 32 µg/mL (≈ 60.2 µM); MIC (Staphylococcus aureus [24]): 32 µg/mL (≈ 60.2 µM); MIC [25]: 128 µg/mL (≈ 241 µM); MIC [26]: 128 µg/mL (≈ 241 µM); MIC [27]: 32 µg/mL (≈ 60.2 µM); MIC [28]: 64 µg/mL (≈ 120 µM); MIC [29]: 128 µg/mL (≈ 241 µM); MIC (Streptococcus pneumoniae): 4 µg/mL (≈ 7.53 µM); MIC (Enterococcus faecium [30]): 64 µg/mL (≈ 120 µM); MIC (Enterococcus faecium [31]): 128 µg/mL (≈ 241 µM); MIC (Enterococcus faecium [32]): 64 µg/mL (≈ 120 µM); MIC (Enterococcus faecalis [33]): 128 µg/mL (≈ 241 µM); MIC (Enterococcus faecalis [34]): 8 µg/mL (≈ 15.1 µM)
CCO/N=C1/CN(c2nc3c(cc2F)c(=O)c(C(=O)O)cn3-c2nc(N)c(F)cc2F)CC1CNC1CC1 (stereo not given)	22 (≈ 41.4 µM)	4 (≈ 7.53 µM)	32 (≈ 60.2 µM)	> 128	> 128	> 128	128 (≈ 241 µM)	128 (≈ 241 µM)	128 (≈ 241 µM)	64 (≈ 120 µM)	64 (≈ 120 µM)	128 (≈ 241 µM)	> 128	32 (≈ 60.2 µM)	32 (≈ 60.2 µM)	128 (≈ 241 µM)	128 (≈ 241 µM)	128 (≈ 241 µM)	0.125 (≈ 0.235 µM)	16 (≈ 30.1 µM)	MIC (Staphylococcus aureus [21]): 32 µg/mL (≈ 60.2 µM); MIC (Staphylococcus aureus [22]): 32 µg/mL (≈ 60.2 µM); MIC (Staphylococcus aureus [23]): 64 µg/mL (≈ 120 µM); MIC (Staphylococcus aureus [24]): 8 µg/mL (≈ 15.1 µM); MIC [25]: > 128 µg/mL; MIC [26]: 128 µg/mL (≈ 241 µM); MIC [27]: 32 µg/mL (≈ 60.2 µM); MIC [28]: 64 µg/mL (≈ 120 µM); MIC [29]: 64 µg/mL (≈ 120 µM); MIC (Streptococcus pneumoniae): 16 µg/mL (≈ 30.1 µM); MIC (Enterococcus faecium [30]): 64 µg/mL (≈ 120 µM); MIC (Enterococcus faecium [31]): 32 µg/mL (≈ 60.2 µM); MIC (Enterococcus faecium [32]): 128 µg/mL (≈ 241 µM); MIC (Enterococcus faecalis [33]): 128 µg/mL (≈ 241 µM); MIC (Enterococcus faecalis [34]): 4 µg/mL (≈ 7.53 µM)
